Measurements reported in article PMC3716464 (Angewandte Chemie (International ed. in English), 2009).

Tested on: b(h)CAII
Test: dot blot detection of b
Type: binding, bovine; human
Conditions: biligand in 0.1% serum, compared with triligand in 10% porcine serum
Summary of the method: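 Dot blot with the test peptide as capture agent for b(h)CAII in 10% porcine serum, varying protein amount to find the detection limit. For comparison, the biligand anchor served as capture agent in 0.1% serum.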

With `C#CC[C@@H](N)C(=O)N[C@H](CCCCN)C(=O)N[C@H](Cc1c[nH]c2ccccc12)C(=O)N[C@H](CC(C)C)C(=O)N[C@H](Cc1c[nH]c2ccccc12)C(=O)NCC(=O)N[C@H](CC(C)C)C(=O)N[C@@H](CCCCn1cc(C[C@@H](NC(=O)[C@@H](CCCCN)NC(=O)[C@@H](Cc2ccccc2)NC(=O)[C@@H](Cc2c[nH]c3ccccc23)NC(=O)[C@@H](CC(C)C)NC(=O)[C@@H](CCCCN)NC(=O)[C@H](N)CC(C)C)C(N)=O)nn1)C(N)=O` [(D-Pra)-kwlwGl-Tz1-kfwlkl] the “reduction in sensitivity (biligand anchor as capture agent versus triligand)” value was “more than 10 fold”.
